This is a sample that favours compounds with a hit; in the whole collection about 2.3% have one here.
ASAP1 inh: ASAP1 ArfGAP inhibition | Q9ULH1 | AID 624377 | ASAP1-stimulated ARF1 GTP hydrolysis, GDP FP detection | inhibition, % at 16.5 µM | hit rate 0.19% among 360,000; in the data active means inhibition above about 25%
Target sequence (Q9ULH1 325-724 limits assumed): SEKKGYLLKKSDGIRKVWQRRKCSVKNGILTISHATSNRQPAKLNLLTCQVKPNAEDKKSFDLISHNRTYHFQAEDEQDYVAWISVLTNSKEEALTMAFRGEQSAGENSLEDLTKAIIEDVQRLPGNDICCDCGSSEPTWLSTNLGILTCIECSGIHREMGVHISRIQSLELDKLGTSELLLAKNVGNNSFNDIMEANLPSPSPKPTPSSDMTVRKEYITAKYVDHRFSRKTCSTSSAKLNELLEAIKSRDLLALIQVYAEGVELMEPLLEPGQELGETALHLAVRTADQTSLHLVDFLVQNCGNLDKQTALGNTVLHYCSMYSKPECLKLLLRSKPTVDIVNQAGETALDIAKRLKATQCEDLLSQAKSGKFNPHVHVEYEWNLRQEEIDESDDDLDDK
sPLA2-III inh: Inhibits HGIII-sPLA2 liposome hydrolysis, primary screen | inhibition, % at 12.2 µM | QFRET BODIPY PC-A2 liposome hydrolysis, fluorescence | Q9NZ20 | hit rate 0.56% among 370,000;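 active means inhibition above mean plus 3 SD of compounds lying within the high and low control bounds, cut at about 19% in these data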
ARFGAP1 inh: rat ARFGAP1 inhibition; Arfgap1-stimulated ARF1 GTP hydrolysis, GDP FP detection; inhibition, % at 16.5 µM; hit rate 0.26% among 360,000; AID 651572;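 active means inhibition above a per-plate limit, mean inhibition of low control wells plus 3 SD, cut at about 25% in these data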
Target sequence (Q62848 1-136 limits assumed): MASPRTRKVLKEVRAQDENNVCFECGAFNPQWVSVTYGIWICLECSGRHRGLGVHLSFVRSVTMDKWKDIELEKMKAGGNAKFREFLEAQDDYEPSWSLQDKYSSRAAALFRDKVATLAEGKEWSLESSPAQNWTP
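Material: truncated rat Arfgap1 GAP domain; Incubation: compound-enzyme preincubation 20 min, reaction 120 min, detection 60 min, 25 °C; Read-out: percent inhibition of Arfgap1-stimulated GTP hydrolysis; Technique: FP, GDP Alexa 633 tracer displaced from anti-GDP antibody, 620/688 nm; Controls: No-Arfgap1 wells (100%) versus DMSO full-reaction wells (0%); Replication: single well per compound.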
SKKanGAS inh: inhibitors of SKKanGAS S. pyogenes growth in kanamycin (SK-promoter or general growth effect) | inhibition, % at 7.5 µM | BacTiter-Glo, 6 h | hit rate 1.3% among 300,000;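 active means mean replicate score, as percent of positive control median, at least 50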;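 further: strain carries kanamycin resistance gene driven by streptokinase promoter and grows in 40 µg/ml kanamycin; loss of luminescence reflects streptokinase promoter inhibition or plain growth inhibition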
Calb FLC: C. albicans growth modulation with fluconazole; hit rate 0.57% among 300,000; C. albicans CaCi-2 + fluconazole, Alamar Blue growth, 48 h; growth inhibition, % (test concentration not listed); AID 1979;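 active means growth inhibition above about 58% in most replicates, limit read from the data, passing the limit was not always enough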;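 further: all wells also contain fluconazole at 8 µg/ml as a sub-toxic cotreatment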
ASAP1 inh confirm: confirmation of human ASAP1 inhibitors; hit rate 37% among 620; shares compounds with ASAP1 inh; AID 624431; ASAP1-stimulated Arf1 GTPase, GDP fluorescence polarization; inhibition, % at 16.5 µM;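 active means mean inhibition over triplicates exceeds the hit threshold derived for the earlier primary screening run, cut at about 25% in these data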
Each line names hits and unclear results; the compound was inactive in the other large screens (follow-up assays come after a bar, where shown).

C=CCn1c(N)c(C(=O)Nc2cccc(C)c2)c2nc3ccccc3nc21	SKKanGAS inh 51.1
COc1cc(C(=O)N/N=C(\c2ccccc2)c2ccccn2)cc(OC)c1OC	none
COCC(=O)N(C)[C@H]1C[C@H]2c3[nH]c4c(-c5ccccc5)cccc4c3CCN2C(=O)[C@H]1[C@H](C)O	none (no result: SKKanGAS inh, Calb FLC)
CCCCCCCCCn1c2c(c(=N)c3c1CCC3)CCCC2	Calb FLC 105 (no result: ASAP1 inh, sPLA2-III inh, ARFGAP1 inh)
CC(C)c1ccc2c(c1)CCC1C(C)(CN)CCCC21C (stereo unspecified)	Calb FLC 87
CNC(=O)c1c(NC(=O)c2ccc(N3C(=O)CCC3=O)cc2)sc2c1CCC(C)C2 (stereo unspecified)	SKKanGAS inh 61
COc1ccc(/C=C2\Oc3cc(OC(=O)N4CCOCC4)ccc3C2=O)cc1	ASAP1 inh 33 | ASAP1 inh confirm 70
Cc1ccc(S(=O)(=O)c2c(C)nn(C(C)(C)C)c2OC(=O)c2ccc(Br)o2)cc1	Calb FLC 87
CC(=O)c1cc(C(=O)N2CCc3c([nH]c4ccccc34)C2C2CCCCC2)[nH]n1 (stereo unspecified)	Calb FLC 90.9
Cc1ccc(NC(=O)c2cc(-c3cccs3)nc3ccccc23)nc1	none
CCCS(=O)(=O)c1c(S(=O)(=O)CCC)c2cnccn2c1C(=O)c1ccc(Cl)cc1	ASAP1 inh 27 | ASAP1 inh confirm inactive
O=C(Nc1ccc(Cl)c(Cl)c1)O/N=C/c1ccncc1	SKKanGAS inh 56
C=CCn1c(N)c(C(=O)Nc2ccc(C)c(C)c2)c2nc3ccccc3nc21	none
COc1ccccc1NC(=O)N1CCC(c2nc3cc(C)c(C)cc3[nH]2)CC1	none
Cc1cc(N/N=C/c2cccc([N+](=O)[O-])c2)nc(-n2nc(C)cc2C)n1	none
C[C@H]1[C@@H](NC(=O)c2ccc(Cl)c(C(F)(F)F)c2)CC[C@@]23CCCN2C(=O)CCC[C@@H]13	none (no result: ASAP1 inh, ARFGAP1 inh, SKKanGAS inh, Calb FLC)
CCOC(=O)C(C(=O)Nc1cccc(C)n1)C1CCCCC1 (stereo unspecified)	ASAP1 inh 26 | ASAP1 inh confirm inactive
Nc1[nH]c(C(=O)c2ccccc2)c(-c2ccc(Cl)cc2F)c1C(=O)NCCc1c[nH]c2ccccc12	none (no result: SKKanGAS inh, Calb FLC)
COc1ccc(C(=O)NNC2=C(C(=O)C(F)(F)F)CCC2)cc1	none
COc1ccc(Cl)cc1NC(=S)N1CCN(C(=O)c2ccco2)CC1	ARFGAP1 inh 39.4
COC(=O)c1cccc(-n2c(C)cc(O)cc2=O)c1	none (no result: SKKanGAS inh, Calb FLC)
O=C(N/N=C/c1ccc(O)cc1)c1csc2ccccc12	Calb FLC 114
O=C(NNC(=S)Nc1ccc(F)cc1F)c1ccco1	none
C/C(=N\NC(=S)Nc1cccc(C)c1)c1cc2ccccc2o1	SKKanGAS inh 67
Cc1nn(C)c(Cl)c1CN1CCCC(C(=O)Nc2ccc(-c3cscn3)cc2)C1 (stereo unspecified)	SKKanGAS inh 50.1
C/C(=N\NC(=O)COc1ccccc1-c1ccccc1)c1ccccn1	SKKanGAS inh 83
Cc1ccc(S(=O)(=O)c2c(C)nn(C(C)(C)C)c2OC(=O)c2ccco2)cc1	none
COc1ccc(-c2ccc3c(n2)CCCN3S(=O)(=O)c2ccc(C(F)(F)F)cc2)cc1	none (no result: SKKanGAS inh, Calb FLC)
Cc1cccc(Cn2nc(-n3cccc3)c3c(C)cc(C)nc32)c1	SKKanGAS inh 55
C/C(=N\NC(=O)COc1ccccc1-c1ccccc1)c1cccnc1	none
Cc1ccc2[nH]c(-c3cccc(F)c3)cc(=O)c2c1	none
CCN(CC)S(=O)(=O)c1cccc(C(=O)Nc2nc3cc4c(cc3s2)OCCO4)c1	SKKanGAS inh 70.9
C[C@H]1[C@@H](NC(=O)c2ccc(O)cc2)CC[C@@]23CCCN2C(=O)CCC[C@@H]13	none (no result: ASAP1 inh, ARFGAP1 inh, SKKanGAS inh, Calb FLC)
COC(=O)c1cc(OC)c(OC)cc1NC(=S)NC(=O)c1ccco1	none
O=C(O)c1ccc(C#Cc2cccc(F)c2)cn1	none (no result: ASAP1 inh, ARFGAP1 inh, SKKanGAS inh, Calb FLC)
CCCC(=O)OC[C@H]1CN(C2CCCC2)S(=O)(=O)c2c(Oc3ccccc3)cccc2O1	none (no result: SKKanGAS inh, Calb FLC)
O=c1c2ccccc2cnn1-c1nc2ccccc2[nH]1	SKKanGAS inh 58.1
O=c1c2ccccc2c(C=Nc2ccc(O)cc2)c(O)n1Cc1ccccc1	SKKanGAS inh 67
COCCCN1CCC2(CCC(c3ccccc3)CC2)C1=O (stereo unspecified)	none (no result: ASAP1 inh, ARFGAP1 inh, SKKanGAS inh, Calb FLC)
CC(CCc1ccccc1)NC(=O)CN1CCN(c2ccc(O)cc2)CC1 (stereo unspecified)	Calb FLC 95
CC1OC(CC(=O)O)CC2=C1C(=O)c1c(O)cccc1C2=O (stereo unspecified)	ASAP1 inh 47.0 (no result: SKKanGAS inh, Calb FLC)
